Ecoli rRNA inh = inhibits bacterial ribosomal RNA function over humanized ribosomes. GFP signal change (wild-type ribosome), % (concentration not given with the values). hit rate 1.6% among 350,000. E. coli WT GFP vs humanized-ribosome RFP mutants, fluorescence, 24 h; hits give low values; DMSO median 0, no signal -100;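 active = significant combined selectivity score with lowered wild-type GFP, culture density cut under 30%, mutant RFP and density less affected; inactive = any of these conditions unmet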
CaV13 FRET inh = Disruptors of the CACNA1D IQ motif to Ca2+-dependent inactivation inhibitor domain association, primary screening, Förster resonance energy transfer in intact living …. hit rate 0.098% among 340,000. HEK cells, CFP/YFP FRET ICDI-IQ, plate reader, 10 min; percent FRET-ratio fall versus neutral wells. inhibition, % at 12.3 µM;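 active = mean replicate inhibition of at least 30% and at least 1% of replicates passing that level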
Cneo AK release = causes C. neoformans cell lysis. adenylate kinase release luminescence, 4 h; normalised: neutral wells 0, clomiphene wells 100. lysis activity, % at 15 µM. hit rate 0.2% among 360,000;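 active = mean lysis activity across replicates of at least 80%, whatever share of replicates individually reach that level; inactive = mean lysis activity below 80%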
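Material – log-phase Cryptococcus neoformans yeast cells · Input – 5 × 10^6 yeast cells/mL · Medium – fresh YPD growth medium · Doses – single compound concentration per well · Timing – static 4 h at 37 °C with compound, 1 h detection · Detection – adenylate kinase release luminescence · Read-out – signal increase indicating cell lysis · Control set – Clomiphene as positive lysis control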
CFTR F508del cor = correctors of CFTR F508del function in bronchial epithelial cells; hit rate 0.36% among 350,000; CFBE cells, YFP halide quenching; stimulated with forskolin plus potentiator P3; % fluorescence drop versus neutral controls; activity (quench increase), % at 7.58 µM; AID 720511;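 active = mean added fluorescence quench of at least 8% versus neutral control, with both replicates also reaching 8%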;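 note: cells transiently co-express mutant CFTR-F508del with the halide-sensitive YFP; corrector assay measuring rescue of mutant channel to the surface after 24 h compound exposure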
Each line names hits and unclear results; the compound was inactive in the other large screens; ! = not active in a repeat. An excerpt weighted towards active compounds, which were near 1.7% of everything screened.

COc1ccc(S(=O)(=O)N(C)C[C@H]2Oc3ccc(NC(=O)Nc4ccc5c(c4)OCO5)cc3C(=O)N([C@@H](C)CO)C[C@H]2C)cc1	none (no result: CaV13 FRET inh)
COc1cccc(CN2C[C@@H]3N[C@H](C2)C3c2ccc(-c3ccccc3F)cc2)c1 (stereo partly drawn)	none (no result: CaV13 FRET inh, Cneo AK release)
O=C(NC(=S)NCc1ccco1)c1ccc([N+](=O)[O-])cc1	Ecoli rRNA inh -5.5 (no result: Cneo AK release)
COc1cccc(-c2nc(N3CCN(C)CC3)c3ccccc3n2)c1O	Ecoli rRNA inh -22.8, CFTR F508del cor 14.2 (no result: Cneo AK release)
O=C1c2cccc3c(N4CCCCC4)ccc(c23)C(=O)N1c1cccc(O)c1	CFTR F508del cor 14 (no result: Cneo AK release)
CCCC#Cc1ccc2c(c1)O[C@@H](CN(C)C)[C@@H](C)CN([C@@H](C)CO)S2(=O)=O	Cneo AK release 101 (no result: CaV13 FRET inh)
CSC1=NCCN1C(=O)Cc1ccc(-c2ccccc2)cc1	Ecoli rRNA inh -19 (no result: Cneo AK release)
COC(=O)[C@]1(C)CCC[C@@]2(C)C3CC[C@@]4(C)C[C@]3(CCC21)CC(=O)N4 (stereo partly drawn)	Ecoli rRNA inh -28
Cc1ccc(NC(=O)c2cc(-c3ccc(C)c(C)c3O)n[nH]2)cc1C	none
O=C(NCCCN1CCOCC1)c1sc2cc(F)ccc2c1Cl	none (no result: CFTR F508del cor)
C[C@H]1CN([C@@H](C)CO)C(=O)Cc2cc(NC(=O)Cc3ccccc3)ccc2O[C@@H]1CN(C)Cc1ccc2c(c1)OCO2	none (no result: CaV13 FRET inh)
O=C(NCC(F)(F)F)[C@H]1[C@H](CO)[C@H]2Cn3c(cccc3=O)[C@H]2N1C(=O)C1CCC1	none (no result: CaV13 FRET inh)
CO[C@H]1CN(C)C(=O)c2ccc(NC(=O)C3CC3)cc2OC[C@H](C)N(C(=O)C2CCCCC2)C[C@@H]1C	none (no result: CaV13 FRET inh, Cneo AK release, CFTR F508del cor)
COc1cccc(/C=N/NC(=O)C(=O)N/N=C/c2cccc(OC)c2O)c1O	CFTR F508del cor 10 (no result: Cneo AK release)
N=C1S/C(=C\c2ccco2)C(=O)N1c1ccc2c(c1)OCO2	Ecoli rRNA inh -43
c1ccc(Cn2cc(CSc3ccccc3)nn2)cc1	Ecoli rRNA inh -32.5
Fc1ccc(/C=N/NC(=S)Nc2ccc(Cl)cc2Cl)cc1	CFTR F508del cor 10 (no result: Cneo AK release)
CCOC(=O)/C(=N\Nc1ccccc1)S(=O)(=O)c1ccccc1	none
COc1ccc(/C=N/NC(=O)c2cccnc2)cc1CN1CCCc2ccccc21	Ecoli rRNA inh -28 (no result: Cneo AK release)
O=C(CSc1nc(CCC2CCCC2)nc2ccccc12)NCc1ccc2c(c1)OCO2	Cneo AK release 115.4
Cc1cccc(-n2c(C)cc(/C=C3\NC(=O)NC3=O)c2C)c1	none (no result: Cneo AK release)
CCC1CCCCN1Cc1c(O)ccc2c(=O)c(-c3ccccc3OC)coc12 (stereo not drawn)	none
COc1ccc(NC(=O)N(C)C[C@H]2OCCCC[C@@H](C)Oc3ccc(NC(=O)Nc4ccccc4)cc3C(=O)N([C@@H](C)CO)C[C@H]2C)cc1	none (no result: CaV13 FRET inh)
COc1ccc2c3c(n(C)c2c1)[C@@H](CO)N(Cc1ccncc1)CC31CN(C(=O)C2CCCC2)C1	none (no result: CaV13 FRET inh, Cneo AK release)
CC(=NNC(=S)Nc1ccc(C)cc1)c1ccccn1	CFTR F508del cor 16 (no result: Cneo AK release)
O=C(c1ccc(F)cc1)N1CC(=O)N2[C@H](C1)[C@@H](c1ccc(C#CC3CCCCC3)cc1)[C@@H]2CO	none (no result: CaV13 FRET inh, Cneo AK release)
C[C@H](CO)N1C[C@H](C)[C@H](CN(C)C(=O)Nc2ccc3c(c2)OCO3)Oc2c(NC(=O)Nc3ccc4c(c3)OCO4)cccc2C1=O	none (no result: CaV13 FRET inh)
Cc1cc(C(=O)NNC(=O)c2ccc(Cl)c(S(N)(=O)=O)c2)c(C)o1	CFTR F508del cor 8.7
COc1ccc(NC(=O)Nc2ccc3c(c2)[C@@H]2C[C@H](CC(=O)NC4CCCC4)O[C@@H](CO)[C@@H]2O3)cc1	none (no result: CaV13 FRET inh)
CC(=O)Nc1ccc(S(=O)(=O)NC2=C(N3CCN(Cc4ccccc4)CC3)C(=O)c3ccccc3C2=O)cc1	CFTR F508del cor 15!
Cc1cc(N/C=C/C(=O)c2cccs2)ccc1F	none
O=C1NC[C@H](CCCCN2C[C@H](Cc3ccccc3)N(CCc3ccc(O)cc3)C(=O)C2=O)N(CC2CCCCC2)C1=O	Ecoli rRNA inh -30 (no result: Cneo AK release)
CN1C(=O)c2cc(NC(=O)C3CC3)ccc2OC[C@H]2O[C@H](CC(=O)NCc3ccccc3F)CC[C@H]21	none (no result: CaV13 FRET inh)
CC(NS(=O)(=O)OCC(Cl)(Cl)Cl)c1ccc(Br)cc1 (stereo not drawn)	Ecoli rRNA inh -23.2

Screens as filed in PubChem BioAssay.
